Source: ChEMBL document CHEMBL1139935, “Discovery of novel indazole-linked triazoles as antifungal agents” (2007)
Values after ≈ are worked out from the molar mass of the structure shown.

Tests used:
Candida albicans [1] = experiment: Antifungal activity against Candida albicans ATCC 36082 by broth microdilution assay; format: functional
Nakaseomyces glabratus = experiment: Antifungal activity against Candida glabrata ATCC 34138 by broth microdilution assay; format: functional
Pichia kudriavzevii = experiment: Antifungal activity against Candida krusei ATCC 6528 by broth microdilution assay; format: functional
Clavispora lusitaniae = experiment: Antifungal activity against Candida lusitaniae ATCC 42720 by broth microdilution assay; format: functional
Candida tropicalis = experiment: Antifungal activity against Candida tropicalis ATCC 750 by broth microdilution assay; format: functional
Candida parapsilosis = experiment: Antifungal activity against Candida parapsilosis ATCC 21019 by broth microdilution assay; format: functional; conditions: Lodderomyces parapsilosis
Aspergillus fumigatus = experiment: Antifungal activity against Aspergillus fumigatus ATCC 16424 by broth microdilution assay; format: functional
Aspergillus flavus = experiment: Antifungal activity against Aspergillus flavus ATCC MYA-1004 by broth microdilution assay; format: functional
Aspergillus terreus = experiment: Antifungal activity against Aspergillus terreus ATCC 28301 by broth microdilution assay; format: functional
Aspergillus niger = experiment: Antifungal activity against Aspergillus niger ATCC 9042 by broth microdilution assay; format: functional
Cryptococcus neoformans = experiment: Antifungal activity against Cryptococcus neoformans ATCC 24065 by broth microdilution assay
HepG2 = experiment: Cytotoxicity against human HepG2 cells by neutral red uptake assay; format: functional
In short: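 Human hepatoma HepG2 cells; neutral red uptake read-out following a previously described protocol; the value is the CC50 (concentration giving half-maximal cytotoxicity); ketoconazole served as reference agent.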

Candida albicans [2] = experiment: Antifungal activity against systemic Candida albicans ATCC 36082 infection model in ICR mouse assessed as survival at 20 mg/kg, po; format: functional
In short: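 C. albicans ATCC 36082 given systemically, about 5 × 10⁵ cells per animal. Oral dosing at 20 mg/kg once daily started 2 h post-infection and continued for 7 consecutive days. Read-out was mean survival days, compared against an untreated infected control group.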

| MIC80 (Candida albicans [1]) | MIC80 (Nakaseomyces glabratus) | MIC80 (Pichia kudriavzevii) | MIC80 (Clavispora lusitaniae) | MIC80 (Candida tropicalis) | MIC80 (Candida parapsilosis) | MIC80 (Aspergillus fumigatus) | MIC80 (Aspergillus flavus) | MIC80 (Aspergillus terreus) | MIC80 (Aspergillus niger) | MIC80 (Cryptococcus neoformans) | SMILES | CC50 (HepG2) | Survival (Candida albicans [2]) |
| --- | --- | --- | --- | --- | --- | --- | --- | --- | --- | --- | --- | --- | --- |
| ≤ 0.015 µg/mL | 4 µg/mL (≈ 10.3 µM) | 1 µg/mL (≈ 2.58 µM) | ≤ 0.015 µg/mL | 0.25 µg/mL (≈ 0.645 µM) | 0.125 µg/mL (≈ 0.323 µM) | 4 µg/mL (≈ 10.3 µM) | 4 µg/mL (≈ 10.3 µM) | 4 µg/mL (≈ 10.3 µM) | 8 µg/mL (≈ 20.7 µM) | 0.063 µg/mL (≈ 0.163 µM) | C[C@@H](n1ncc2cc(F)ccc21)[C@](O)(Cn1cncn1)c1ccc(F)cc1F |  |  |
| 0.063 µg/mL (≈ 0.152 µM) | > 8 µg/mL | > 8 µg/mL | 0.5 µg/mL (≈ 1.21 µM) | 8 µg/mL (≈ 19.3 µM) | 0.25 µg/mL (≈ 0.603 µM) | 32 µg/mL (≈ 77.2 µM) | 32 µg/mL (≈ 77.2 µM) | 128 µg/mL (≈ 309 µM) | 64 µg/mL (≈ 154 µM) | 0.5 µg/mL (≈ 1.21 µM) | C[C@@H](n1cc2ccc([N+](=O)[O-])cc2n1)[C@](O)(Cn1cncn1)c1ccc(F)cc1F |  |  |
| ≤ 0.015 µg/mL | 4 µg/mL (≈ 10.3 µM) | 0.5 µg/mL (≈ 1.29 µM) | ≤ 0.015 µg/mL | 0.125 µg/mL (≈ 0.323 µM) | 0.031 µg/mL (≈ 0.08 µM) | 0.25 µg/mL (≈ 0.645 µM) | 0.5 µg/mL (≈ 1.29 µM) | 0.5 µg/mL (≈ 1.29 µM) | 1 µg/mL (≈ 2.58 µM) | 0.063 µg/mL (≈ 0.163 µM) | C[C@@H](n1cc2cc(F)ccc2n1)[C@](O)(Cn1cncn1)c1ccc(F)cc1F |  |  |
| ≤ 0.015 µg/mL | 4 µg/mL (≈ 9.91 µM) | 0.125 µg/mL (≈ 0.31 µM) | ≤ 0.015 µg/mL | 0.031 µg/mL (≈ 0.0768 µM) | ≤ 0.015 µg/mL | 0.25 µg/mL (≈ 0.619 µM) | 0.5 µg/mL (≈ 1.24 µM) | 0.5 µg/mL (≈ 1.24 µM) | 1 µg/mL (≈ 2.48 µM) | 0.015 µg/mL (≈ 0.0371 µM) | C[C@@H](n1cc2cc(Cl)ccc2n1)[C@](O)(Cn1cncn1)c1ccc(F)cc1F |  |  |
| ≤ 0.015 µg/mL | 4 µg/mL (≈ 9.57 µM) | 2 µg/mL (≈ 4.79 µM) | ≤ 0.015 µg/mL | 1 µg/mL (≈ 2.39 µM) | 0.125 µg/mL (≈ 0.299 µM) | > 16 µg/mL | > 16 µg/mL | > 16 µg/mL | > 16 µg/mL | 0.25 µg/mL (≈ 0.598 µM) | Cc1nn([C@H](C)[C@](O)(Cn2cncn2)c2ccc(F)cc2F)c2ccc(Cl)cc12 |  |  |
| 0.25 µg/mL (≈ 0.65 µM) | > 8 µg/mL | 8 µg/mL (≈ 20.8 µM) | 0.25 µg/mL (≈ 0.65 µM) | 1 µg/mL (≈ 2.6 µM) | 2 µg/mL (≈ 5.2 µM) |  |  |  |  | 1 µg/mL (≈ 2.6 µM) | C[C@@H](n1ncc2cc(N)ccc21)[C@](O)(Cn1cncn1)c1ccc(F)cc1F |  |  |
| 0.063 µg/mL (≈ 0.153 µM) | 8 µg/mL (≈ 19.4 µM) | 1 µg/mL (≈ 2.42 µM) | 0.063 µg/mL (≈ 0.153 µM) | 0.5 µg/mL (≈ 1.21 µM) | 0.5 µg/mL (≈ 1.21 µM) | 1 µg/mL (≈ 2.42 µM) | 1 µg/mL (≈ 2.42 µM) | 2 µg/mL (≈ 4.85 µM) | 2 µg/mL (≈ 4.85 µM) | 0.25 µg/mL (≈ 0.606 µM) | C[C@@H](n1ncc2cc(N(C)C)ccc21)[C@](O)(Cn1cncn1)c1ccc(F)cc1F |  |  |
| ≤ 0.015 µg/mL | 4 µg/mL (≈ 8.92 µM) | 2 µg/mL (≈ 4.46 µM) | ≤ 0.015 µg/mL | 1 µg/mL (≈ 2.23 µM) | 0.125 µg/mL (≈ 0.279 µM) | 2 µg/mL (≈ 4.46 µM) | 4 µg/mL (≈ 8.92 µM) | 4 µg/mL (≈ 8.92 µM) | 4 µg/mL (≈ 8.92 µM) | ≤ 0.015 µg/mL | C[C@@H](n1ncc2cc(Br)ccc21)[C@](O)(Cn1cncn1)c1ccc(F)cc1F |  |  |
| 0.015 µg/mL (≈ 0.035 µM) | 8 µg/mL (≈ 18.7 µM) | 4 µg/mL (≈ 9.34 µM) | 0.063 µg/mL (≈ 0.147 µM) | 4 µg/mL (≈ 9.34 µM) | 0.125 µg/mL (≈ 0.292 µM) | 4 µg/mL (≈ 9.34 µM) | 16 µg/mL (≈ 37.3 µM) | 8 µg/mL (≈ 18.7 µM) | 16 µg/mL (≈ 37.3 µM) | 0.25 µg/mL (≈ 0.584 µM) | Cc1nn([C@H](C)[C@](O)(Cn2cncn2)c2ccc(F)cc2F)c2ccc([N+](=O)[O-])cc12 |  |  |
| 0.031 µg/mL (≈ 0.0772 µM) | 8 µg/mL (≈ 19.9 µM) | 4 µg/mL (≈ 9.97 µM) | 0.125 µg/mL (≈ 0.311 µM) | 4 µg/mL (≈ 9.97 µM) | 0.5 µg/mL (≈ 1.25 µM) | 4 µg/mL (≈ 9.97 µM) | 8 µg/mL (≈ 19.9 µM) | 4 µg/mL (≈ 9.97 µM) | 16 µg/mL (≈ 39.9 µM) | 0.5 µg/mL (≈ 1.25 µM) | Cc1nn([C@H](C)[C@](O)(Cn2cncn2)c2ccc(F)cc2F)c2ccc(F)cc12 |  |  |
| ≤ 0.015 µg/mL | 8 µg/mL (≈ 19.3 µM) | 0.5 µg/mL (≈ 1.21 µM) | ≤ 0.015 µg/mL | ≤ 0.015 µg/mL | ≤ 0.015 µg/mL | 2 µg/mL (≈ 4.83 µM) | 2 µg/mL (≈ 4.83 µM) | 2 µg/mL (≈ 4.83 µM) | 4 µg/mL (≈ 9.65 µM) | 0.25 µg/mL (≈ 0.603 µM) | C[C@@H](n1ncc2ccc([N+](=O)[O-])cc21)[C@](O)(Cn1cncn1)c1ccc(F)cc1F |  |  |
| ≤ 0.015 µg/mL | 4 µg/mL (≈ 9.65 µM) | 0.5 µg/mL (≈ 1.21 µM) | ≤ 0.015 µg/mL | ≤ 0.015 µg/mL | ≤ 0.015 µg/mL | 2 µg/mL (≈ 4.83 µM) | 1 µg/mL (≈ 2.41 µM) | 2 µg/mL (≈ 4.83 µM) | 4 µg/mL (≈ 9.65 µM) | 0.125 µg/mL (≈ 0.302 µM) | C[C@@H](n1ncc2cccc([N+](=O)[O-])c21)[C@](O)(Cn1cncn1)c1ccc(F)cc1F |  |  |

| SMILES | MIC80 (Candida albicans [1]) | MIC80 (Nakaseomyces glabratus) | MIC80 (Pichia kudriavzevii) | MIC80 (Clavispora lusitaniae) | MIC80 (Candida tropicalis) | MIC80 (Candida parapsilosis) | MIC80 (Aspergillus fumigatus) | MIC80 (Aspergillus flavus) | MIC80 (Aspergillus terreus) | MIC80 (Aspergillus niger) | MIC80 (Cryptococcus neoformans) | CC50 (HepG2) | Survival (Candida albicans [2]) |
| --- | --- | --- | --- | --- | --- | --- | --- | --- | --- | --- | --- | --- | --- |
| C[C@@H](n1ncc2ccccc21)[C@](O)(Cn1cncn1)c1ccc(F)cc1F | ≤ 0.015 µg/mL | 2 µg/mL (≈ 5.41 µM) | 0.5 µg/mL (≈ 1.35 µM) | 0.063 µg/mL (≈ 0.171 µM) | 0.125 µg/mL (≈ 0.338 µM) | 0.063 µg/mL (≈ 0.171 µM) | 2 µg/mL (≈ 5.41 µM) | 1 µg/mL (≈ 2.71 µM) | 2 µg/mL (≈ 5.41 µM) | 4 µg/mL (≈ 10.8 µM) | 0.063 µg/mL (≈ 0.171 µM) | 599 µM | 7.2 days |
